Results on one compound are retold here after ChEMBL document CHEMBL5661979, “Pharmacological inhibition of BMK1 suppresses tumor growth through promyelocytic leukemia protein” (Cancer Cell, 2010).

Activity calls are given as the source filed them. No cut-off for these calls is given here.

Data set [1] addresses Serine/threonine-protein kinase TAO3 (Homo sapiens, UniProt Q9H2K8). Description: Inhibition of TAO3 in human HeLa cells lysate pre incubated for 15 mins followed by ATP acyl phosphate probe addition and measured after 10 mins by LC-MS/MS analysis. The format is subcellular.
Data set [2] concerns the target Ribosomal protein S6 kinase alpha-3 (Homo sapiens, UniProt P51812). Description: Inhibition of RSK2 domain 2 in human HeLa cells lysate at 2 uM pre incubated for 15 mins followed by ATP acyl phosphate probe addition and measured after 10 mins by LC-MS/MS analysis relative to control. As to conditions: time 25.0 min. The format is subcellular.
Data set [3] deals with T1, Serine/threonine-protein kinase tousled-like 1 (Homo sapiens) (UniProt Q9UKI8).
T1 sequence (whole entry): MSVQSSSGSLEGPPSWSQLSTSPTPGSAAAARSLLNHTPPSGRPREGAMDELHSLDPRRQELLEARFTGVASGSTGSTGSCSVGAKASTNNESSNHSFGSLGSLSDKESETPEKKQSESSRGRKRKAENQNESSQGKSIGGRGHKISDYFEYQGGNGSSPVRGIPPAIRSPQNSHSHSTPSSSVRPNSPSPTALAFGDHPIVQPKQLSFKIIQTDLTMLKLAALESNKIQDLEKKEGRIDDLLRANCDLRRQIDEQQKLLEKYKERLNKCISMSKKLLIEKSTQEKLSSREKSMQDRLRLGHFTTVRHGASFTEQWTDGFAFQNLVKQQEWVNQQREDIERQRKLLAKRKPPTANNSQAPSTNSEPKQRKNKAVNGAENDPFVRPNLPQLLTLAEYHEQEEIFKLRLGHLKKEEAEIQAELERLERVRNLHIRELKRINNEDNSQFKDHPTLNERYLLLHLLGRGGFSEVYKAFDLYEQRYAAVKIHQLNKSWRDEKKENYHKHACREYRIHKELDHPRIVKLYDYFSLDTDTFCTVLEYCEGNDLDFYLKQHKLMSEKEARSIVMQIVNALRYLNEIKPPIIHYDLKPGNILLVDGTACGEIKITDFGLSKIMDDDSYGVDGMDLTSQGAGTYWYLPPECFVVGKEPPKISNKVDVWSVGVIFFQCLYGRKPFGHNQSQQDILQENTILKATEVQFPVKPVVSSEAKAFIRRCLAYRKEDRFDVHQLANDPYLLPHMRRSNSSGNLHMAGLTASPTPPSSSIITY
Description: Inhibition of TLK1 in human HeLa cells lysate at 50 uM pre incubated for 15 mins followed by ADP acyl phosphate probe addition and measured after 10 mins by LC-MS/MS analysis relative to control. Type of data set: subcellular. As to conditions: time 25.0 min.

The target of data set [4] is T2, Dual specificity mitogen-activated protein kinase kinase 4 (Homo sapiens) (UniProt P45985).
T2 sequence (whole entry): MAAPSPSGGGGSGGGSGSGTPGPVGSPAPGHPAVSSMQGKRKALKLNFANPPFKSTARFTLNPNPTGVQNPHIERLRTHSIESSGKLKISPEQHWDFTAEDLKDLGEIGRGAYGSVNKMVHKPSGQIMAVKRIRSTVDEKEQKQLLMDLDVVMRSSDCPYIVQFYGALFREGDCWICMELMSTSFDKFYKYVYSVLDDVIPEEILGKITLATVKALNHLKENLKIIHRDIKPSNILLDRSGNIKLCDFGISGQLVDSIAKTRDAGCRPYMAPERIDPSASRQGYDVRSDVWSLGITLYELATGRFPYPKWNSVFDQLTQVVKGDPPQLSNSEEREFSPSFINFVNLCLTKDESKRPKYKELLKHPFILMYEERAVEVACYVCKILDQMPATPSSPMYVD
Nature of the data set: Inhibition of MAP2K4 in human HeLa cells lysate at 2 uM pre incubated for 15 mins followed by ATP acyl phosphate probe addition and measured after 10 mins by LC-MS/MS analysis relative to control. Type of data set: subcellular. As to conditions: time 25.0 min.

Data set [5] concerns the target Ribosomal protein S6 kinase alpha-1 (Homo sapiens, UniProt Q15418). Nature of the data set: Inhibition of RSK1 domain 2 K1 site in human HeLa cells lysate at 50 uM pre incubated for 15 mins followed by ADP acyl phosphate probe addition and measured after 10 mins by LC-MS/MS analysis relative to control. The settings on record: time 25.0 min. Type of data set: subcellular.

Data set [6] addresses Ribosomal protein S6 kinase alpha-5 (Homo sapiens, UniProt O75582). Description: Inhibition of MSK1 domain 1 K1 site in human HeLa cells lysate pre incubated for 15 mins followed by ADP acyl phosphate probe addition and measured after 10 mins by LC-MS/MS analysis. The format is subcellular.
In data set [7] the target is eIF-2-alpha kinase GCN2 (Homo sapiens, UniProt Q9P2K8). Nature of the data set: Inhibition of GCN2 in human HeLa cells lysate at 10 uM pre incubated for 15 mins followed by ATP acyl phosphate probe addition and measured after 10 mins by LC-MS/MS analysis relative to control. The format is subcellular. The settings on record: time 25.0 min.
eIF-2-alpha kinase GCN2, sequence (Q9P2K8 whole entry): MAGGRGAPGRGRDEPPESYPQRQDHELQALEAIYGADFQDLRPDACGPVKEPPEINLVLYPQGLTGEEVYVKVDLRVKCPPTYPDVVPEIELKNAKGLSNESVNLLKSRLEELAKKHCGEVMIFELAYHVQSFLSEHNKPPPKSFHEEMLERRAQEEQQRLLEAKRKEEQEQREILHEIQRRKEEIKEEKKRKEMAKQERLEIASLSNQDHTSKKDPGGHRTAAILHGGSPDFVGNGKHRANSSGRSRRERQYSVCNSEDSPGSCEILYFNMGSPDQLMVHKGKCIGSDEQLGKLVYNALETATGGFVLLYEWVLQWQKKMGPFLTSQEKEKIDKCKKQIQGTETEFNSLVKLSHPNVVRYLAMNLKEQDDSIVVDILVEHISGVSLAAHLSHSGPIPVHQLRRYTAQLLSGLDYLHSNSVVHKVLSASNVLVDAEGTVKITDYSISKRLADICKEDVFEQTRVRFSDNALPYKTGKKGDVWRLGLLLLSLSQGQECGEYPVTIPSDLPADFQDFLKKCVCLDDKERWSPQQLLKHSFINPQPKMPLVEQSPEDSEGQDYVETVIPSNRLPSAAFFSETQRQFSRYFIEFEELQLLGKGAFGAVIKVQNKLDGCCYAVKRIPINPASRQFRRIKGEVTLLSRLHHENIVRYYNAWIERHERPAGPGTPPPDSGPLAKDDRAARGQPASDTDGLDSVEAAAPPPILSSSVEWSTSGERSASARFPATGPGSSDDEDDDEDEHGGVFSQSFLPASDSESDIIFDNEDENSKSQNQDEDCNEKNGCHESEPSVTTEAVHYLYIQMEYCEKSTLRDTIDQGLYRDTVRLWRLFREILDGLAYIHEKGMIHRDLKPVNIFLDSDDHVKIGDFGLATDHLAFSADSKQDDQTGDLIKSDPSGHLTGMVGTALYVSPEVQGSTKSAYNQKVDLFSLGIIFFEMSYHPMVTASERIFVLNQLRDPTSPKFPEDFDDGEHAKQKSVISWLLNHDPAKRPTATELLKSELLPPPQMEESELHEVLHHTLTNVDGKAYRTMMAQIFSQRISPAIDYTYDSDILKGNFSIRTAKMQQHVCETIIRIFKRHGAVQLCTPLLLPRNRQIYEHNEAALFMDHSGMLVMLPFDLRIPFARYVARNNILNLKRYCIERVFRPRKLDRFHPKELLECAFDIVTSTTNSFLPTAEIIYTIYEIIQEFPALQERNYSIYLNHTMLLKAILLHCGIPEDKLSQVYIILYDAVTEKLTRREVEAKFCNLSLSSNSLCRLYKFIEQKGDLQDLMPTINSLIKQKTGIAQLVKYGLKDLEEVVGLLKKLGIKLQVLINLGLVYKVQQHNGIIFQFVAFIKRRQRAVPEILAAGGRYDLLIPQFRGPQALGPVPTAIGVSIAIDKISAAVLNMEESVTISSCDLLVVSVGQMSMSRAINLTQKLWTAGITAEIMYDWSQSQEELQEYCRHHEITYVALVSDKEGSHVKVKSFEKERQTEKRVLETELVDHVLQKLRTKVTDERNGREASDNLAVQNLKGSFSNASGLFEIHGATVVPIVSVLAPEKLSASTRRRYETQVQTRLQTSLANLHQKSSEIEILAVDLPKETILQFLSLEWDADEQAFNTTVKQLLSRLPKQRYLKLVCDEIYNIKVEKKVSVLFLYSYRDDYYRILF
Data set [8] has as its target c-Jun N-terminal kinase, JNK (Homo sapiens, UniProt P45983+P53779+P45984). Description: Inhibition of JNK1/JNK2/JNK3 in human HeLa cells lysate at 50 uM pre incubated for 15 mins followed by ATP acyl phosphate probe addition and measured after 10 mins by LC-MS/MS analysis relative to control. The settings on record: time 25.0 min. The format is subcellular.
Data set [9] has as its system A549. Nature of the data set: Antitumor activity against human A549 cells xenografted in NOD/SCID mouse assessed as reduction in BMK activation at 50 mg/kg, ip administered twice a day for 2 days by Western blot analysis. The format is functional, organism-based. The settings on record: time 2.0 day. The method in brief:
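A549 cells (1×10^6, in DMEM) were injected s.c. into the right flank of 6-week-old Nod/Scid mice. On day 21, mice received 50 mg/kg twice daily or carrier; 2 per group. After 2 days, tumors were homogenized in E1A buffer. Western blot read BMK1 activation (mobility shift) and p21, quantified by densitometry normalized to GAPDH.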

Data set [10] in a line: Oral bioavailability in Sprague-Dawley rat at 2 mg/kg measured up to 8 hrs by LC-MS/MS analysis. Type of data set: ADME, organism-based. The settings on record: in vivo.
In data set [11] the target is Ribosomal protein S6 kinase beta-2 (Homo sapiens, UniProt Q9UBS0). Nature of the data set: Inhibition of P70S6KB in human HeLa cells lysate at 50 uM pre incubated for 15 mins followed by ATP acyl phosphate probe addition and measured after 10 mins by LC-MS/MS analysis relative to control. Type of data set: subcellular. As to conditions: time 25.0 min.
Data set [12] has as its target Phosphatidylinositol 4-phosphate 3-kinase C2 domain-containing subunit beta (Homo sapiens, UniProt O00750). Nature of the data set: Inhibition of PIK3C2B in human HeLa cells lysate at 2 uM pre incubated for 15 mins followed by ATP acyl phosphate probe addition and measured after 10 mins by LC-MS/MS analysis relative to control. The format is subcellular. The settings on record: time 25.0 min.

Data set [13] deals with Interferon-induced, double-stranded RNA-activated protein kinase (Homo sapiens, UniProt P19525). Description: Inhibition of PKR in human HeLa cells lysate at 50 uM pre incubated for 15 mins followed by ADP acyl phosphate probe addition and measured after 10 mins by LC-MS/MS analysis relative to control. The format is subcellular. As to conditions: time 25.0 min.
Data set [14] is described as follows: Inhibition of KHS1/2 in human HeLa cells lysate pre incubated for 15 mins followed by ATP acyl phosphate probe addition and measured after 10 mins by LC-MS/MS analysis. The format is subcellular.
The target in data set [15] is Mitogen-activated protein kinase 4 (Homo sapiens, UniProt P31152). Nature of the data set: Inhibition of ERK4 in human HeLa cells lysate at 50 uM pre incubated for 15 mins followed by ATP acyl phosphate probe addition and measured after 10 mins by LC-MS/MS analysis relative to control. Type of data set: subcellular. As to conditions: time 25.0 min.
Data set [16] can be described thus: Toxicity in C57Bl/6 mouse assessed as distress effect at 50 mg/kg, ip for 14 days. The format is organism-based. The settings on record: in vivo, 336 h, time 14 day.

Ribosomal protein S6 kinase alpha-3, sequence (P51812 whole entry, the tested form may be a part): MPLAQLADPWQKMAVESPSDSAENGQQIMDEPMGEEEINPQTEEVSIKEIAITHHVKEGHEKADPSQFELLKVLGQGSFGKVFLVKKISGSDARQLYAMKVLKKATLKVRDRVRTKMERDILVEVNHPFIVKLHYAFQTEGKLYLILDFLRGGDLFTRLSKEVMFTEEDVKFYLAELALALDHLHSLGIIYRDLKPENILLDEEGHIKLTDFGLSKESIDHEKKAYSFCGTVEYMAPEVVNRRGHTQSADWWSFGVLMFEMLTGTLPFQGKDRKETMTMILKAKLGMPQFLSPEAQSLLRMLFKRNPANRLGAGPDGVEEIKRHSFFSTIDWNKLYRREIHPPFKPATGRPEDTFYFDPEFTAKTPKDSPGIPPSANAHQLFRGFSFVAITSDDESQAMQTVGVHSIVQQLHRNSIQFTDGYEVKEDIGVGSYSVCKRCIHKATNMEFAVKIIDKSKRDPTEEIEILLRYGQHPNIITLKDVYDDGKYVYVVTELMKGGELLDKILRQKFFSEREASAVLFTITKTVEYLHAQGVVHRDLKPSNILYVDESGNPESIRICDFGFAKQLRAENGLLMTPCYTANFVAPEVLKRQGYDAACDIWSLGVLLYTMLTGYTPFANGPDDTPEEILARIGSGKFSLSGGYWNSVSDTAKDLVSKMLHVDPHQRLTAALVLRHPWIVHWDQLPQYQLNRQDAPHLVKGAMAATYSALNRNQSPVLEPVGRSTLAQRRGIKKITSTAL
Ribosomal protein S6 kinase alpha-5, sequence (O75582 whole entry, the tested form may be a part): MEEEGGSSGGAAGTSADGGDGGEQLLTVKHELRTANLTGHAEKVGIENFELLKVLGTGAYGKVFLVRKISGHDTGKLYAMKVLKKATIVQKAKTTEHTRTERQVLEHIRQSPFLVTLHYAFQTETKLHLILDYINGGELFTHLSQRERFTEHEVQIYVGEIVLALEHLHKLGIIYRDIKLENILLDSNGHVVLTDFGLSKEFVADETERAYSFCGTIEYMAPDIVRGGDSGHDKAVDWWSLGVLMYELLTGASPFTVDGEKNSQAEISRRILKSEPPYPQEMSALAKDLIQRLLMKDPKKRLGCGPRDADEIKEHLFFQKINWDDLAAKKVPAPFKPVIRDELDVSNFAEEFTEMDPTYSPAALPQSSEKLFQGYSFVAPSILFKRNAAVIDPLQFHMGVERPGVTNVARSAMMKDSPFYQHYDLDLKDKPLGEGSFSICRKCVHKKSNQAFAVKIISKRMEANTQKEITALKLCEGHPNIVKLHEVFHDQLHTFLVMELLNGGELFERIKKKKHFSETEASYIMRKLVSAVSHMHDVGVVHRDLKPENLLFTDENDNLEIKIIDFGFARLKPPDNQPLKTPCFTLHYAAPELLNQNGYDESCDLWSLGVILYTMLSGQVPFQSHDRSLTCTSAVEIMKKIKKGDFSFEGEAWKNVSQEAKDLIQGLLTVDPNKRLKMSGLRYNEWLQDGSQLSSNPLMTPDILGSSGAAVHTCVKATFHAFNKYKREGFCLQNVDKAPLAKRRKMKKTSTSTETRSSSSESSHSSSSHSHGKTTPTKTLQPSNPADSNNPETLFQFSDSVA
Phosphatidylinositol 4-phosphate 3-kinase C2 domain-containing subunit beta, sequence (O00750 whole entry, the tested form may be a part): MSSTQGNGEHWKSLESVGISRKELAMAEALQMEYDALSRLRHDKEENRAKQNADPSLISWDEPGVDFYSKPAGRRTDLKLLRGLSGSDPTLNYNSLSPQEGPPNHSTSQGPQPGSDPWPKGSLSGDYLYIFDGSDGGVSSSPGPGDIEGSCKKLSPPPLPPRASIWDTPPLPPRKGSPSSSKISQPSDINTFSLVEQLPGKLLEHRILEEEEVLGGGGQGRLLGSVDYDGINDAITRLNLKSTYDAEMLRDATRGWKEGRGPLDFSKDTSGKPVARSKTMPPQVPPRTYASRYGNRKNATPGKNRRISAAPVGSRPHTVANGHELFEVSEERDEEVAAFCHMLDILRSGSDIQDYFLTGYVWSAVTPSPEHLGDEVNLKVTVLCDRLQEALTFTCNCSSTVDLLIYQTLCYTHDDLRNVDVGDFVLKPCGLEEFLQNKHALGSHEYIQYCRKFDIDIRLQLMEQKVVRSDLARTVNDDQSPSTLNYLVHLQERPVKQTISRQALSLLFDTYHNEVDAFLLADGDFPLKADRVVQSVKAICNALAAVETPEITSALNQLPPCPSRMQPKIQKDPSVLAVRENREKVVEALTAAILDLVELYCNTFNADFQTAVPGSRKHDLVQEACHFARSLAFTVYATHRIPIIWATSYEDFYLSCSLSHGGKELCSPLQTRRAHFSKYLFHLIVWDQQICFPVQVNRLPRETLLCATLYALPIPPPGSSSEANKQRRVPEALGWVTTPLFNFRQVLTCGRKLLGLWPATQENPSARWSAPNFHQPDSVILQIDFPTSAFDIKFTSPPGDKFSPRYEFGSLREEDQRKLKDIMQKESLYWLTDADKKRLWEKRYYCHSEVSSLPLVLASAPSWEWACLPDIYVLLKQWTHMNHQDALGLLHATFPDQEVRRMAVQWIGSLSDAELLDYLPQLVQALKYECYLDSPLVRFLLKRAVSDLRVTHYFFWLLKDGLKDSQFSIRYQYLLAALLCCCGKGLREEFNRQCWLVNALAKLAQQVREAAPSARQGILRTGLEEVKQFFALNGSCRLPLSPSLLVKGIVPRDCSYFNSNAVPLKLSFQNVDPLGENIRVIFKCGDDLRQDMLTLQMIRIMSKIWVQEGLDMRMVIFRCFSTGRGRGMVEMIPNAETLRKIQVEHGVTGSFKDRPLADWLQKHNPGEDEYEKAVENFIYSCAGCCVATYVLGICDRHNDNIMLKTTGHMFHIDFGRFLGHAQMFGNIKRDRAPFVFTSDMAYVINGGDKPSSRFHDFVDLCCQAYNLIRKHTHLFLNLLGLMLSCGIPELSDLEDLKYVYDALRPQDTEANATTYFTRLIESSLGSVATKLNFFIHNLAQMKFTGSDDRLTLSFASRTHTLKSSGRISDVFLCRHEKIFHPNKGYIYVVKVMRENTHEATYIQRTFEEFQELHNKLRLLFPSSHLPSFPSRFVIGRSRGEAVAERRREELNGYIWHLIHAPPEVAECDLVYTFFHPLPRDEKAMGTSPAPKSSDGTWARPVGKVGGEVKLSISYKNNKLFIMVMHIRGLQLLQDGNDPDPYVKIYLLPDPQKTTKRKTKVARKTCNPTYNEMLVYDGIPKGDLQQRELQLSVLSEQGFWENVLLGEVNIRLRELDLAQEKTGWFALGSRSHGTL

With `CCOc1cc(N2CCC(O)CC2)ccc1Nc1ncc2c(n1)N(C)c1ccccc1C(=O)N2C`, the IC50 in [1], in [6] and in [14] was more than 50 µM each time. In addition, the inhibition is -9.6% in data set [2]; -4.5% in [3]; 4.8% in [4]; 63.8% in data set [5]; -0.6% in data set [7]; -0.6% in data set [8]. The inhibition in data set [11] is 3%; in data set [12] it was 26.1%; in [13] it was -8.7%; in data set [15] it was 28.7%. In addition, in data set [9], the result was Active. The compound also yielded a bioavailability in data set [10] of 69%. Also, the Activity result in data set [16] was “Non-Toxic”.
